# pIC50: −log10 of the molar value. Calls of active or inactive are those of the source. No cut-off for these calls is given here.
# Test system: Human immunodeficiency virus 1
# Assay: Inhibition of HIV1 envelope glycoprotein gp160-mediated cell fusion at 100 µM by cell-cell fusion assay
row,Activity,Compound
1,inactive,CCCCCCCCCC1=C(C(=O)OCc2ccc(COC(=O)C3=C(CCCCCCCCC)NC4=[N+]5[C@H](CC[C@@H]35)C[C@H](CCCCCCC)N4)cc2)[C@@H]2CC[C@@H]3C[C@H](CCCCCCC)NC(=[N+]32)N1
2,inactive,CCCCCCCCC[C@H]1C[C@H]2CC[C@H]3C(C(=O)OCc4ccc(COC(=O)C5=C(C)NC6=[N+]7[C@H](CC[C@@H]57)C[C@H](CCCCCCCCC)N6)cc4)=C(C)NC(=[N+]23)N1

# Test system: Human immunodeficiency virus 1
# Assay: (§1) Inhibition of HIV1 envelope glycoprotein gp160-mediated cell fusion by cell-cell fusion assay
# Procedure, shortened: (§2)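 Cell-cell fusion driven by HIV-1 Env from LAV (X4) and SF162 (R5) strains. Inhibitor added to wells at increasing concentrations; run in duplicate on at least two separate days. Percent fusion fitted by nonlinear least squares to % fusion = 100/(1 + KA[I]), where KA is the equilibrium association constant for inhibitor binding to gp120.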
row,Activity,Compound
1,inactive,CCCCCCCCC[C@H]1C[C@H]2CC[C@H]3C(C(=O)OCc4ccc(COC(=O)C5=C(C)NC6=[N+]7[C@H](CC[C@@H]57)C[C@H](CCCCCCCCC)N6)cc4)=C(C)NC(=[N+]23)N1
2,inactive,CCCCCCCCC[C@H]1C[C@H]2CC[C@H]3C(C(=O)OCCCCCCCCOC(=O)C4=C(C)NC5=[N+]6[C@H](CC[C@@H]46)C[C@H](CCCCCCCCC)N5)=C(C)NC(=[N+]23)N1

# Test system: not listed separately
# Assay: as §1
# Set-up: species or system Human immunodeficiency virus 1
# Procedure, shortened: as §2
row,Compound,pIC50
1,CC(=O)CC(=O)O[C@@H](C)CCCCC[C@@H]1C[C@@H]2CC[C@@H]3C[C@H](C)NC(=[N+]32)N1,4.77
2,C=CCOC(=O)C1=C(CCCCC[C@@H](C)O[Si](C)(C)C(C)(C)C)NC2=[N+]3[C@H](CC[C@@H]13)C[C@H](C)N2,5.35
3,CCCCCCCCC[C@H](O)C[C@@H]1CC[C@H]2C(C(=O)O[C@@H](C)CCCCC[C@@H]3C[C@@H]4CC[C@@H]5C[C@H](C)NC(=[N+]54)N3)=C(C)NC(N)=[N+]12,5.11
4,CC(=O)CC(=O)O[C@@H](C)CCCCC[C@H]1C[C@H]2CC[C@H]3C[C@@H](C)NC(=[N+]23)N1,5.28
5,CCCCCCCCC[C@H](O)C[C@@H]1CC[C@H]2C(C(=O)O[C@H](C)CCCCC[C@H]3C[C@H]4CC[C@H]5C[C@@H](C)NC(=[N+]45)N3)=C(C)NC(N)=[N+]12,5.21

# Further lines, results first:
row,pIC50,Compound
1,6.10,CCCCCCCCC[C@@H]1C[C@@H]2CCC3=C(C(=O)O[C@H](C)CCCCC[C@@H]4C[C@@H]5CC[C@@H]6C[C@H](C)NC(=[N+]65)N4)[C@@H](C)NC(=[N+]32)N1
2,5.46,CCCCCCCCC[C@@H]1C[C@@H]2CC[C@H]3C(C(=O)OC(C)(C)C)=C(C)NC(=[N+]23)N1
3,5.74,CCCCCCCCC[C@@H]1C[C@@H]2CC[C@H]3C(C(=O)O[C@@H](C)CCCCC[C@@H]4C[C@@H]5CC[C@@H]6C[C@H](C)NC(=[N+]65)N4)=C(C)NC(=[N+]23)N1
4,5.60,CCCCCCCCC[C@@H]1C[C@@H]2CC[C@H]3[C@H](C(=O)O[C@H](C)CCCCC[C@@H]4C[C@@H]5CC[C@@H]6C[C@H](C)NC(=[N+]65)N4)[C@H](C)NC(=[N+]23)N1
5,5.52,CCCCCCCCC[C@@H]1C[C@@H]2CC[C@H]3[C@H](C(=O)O[C@H](C)CCCCC[C@@H]4C[C@@H]5CC[C@@H]6C[C@H](C)NC(=[N+]65)N4)[C@@H](C)NC(=[N+]23)N1

# — ChEMBL document CHEMBL1148198, “Inhibition of HIV-1 envelope-mediated fusion by synthetic batzelladine analogues” (J Nat Prod, 2004)
